High-throughput results as filed in PubChem BioAssay.
CAL PDZ FP-1: CAL PDZ peptide-binding inhibitors, primary screen, biochemical, fluorescence polarization, Cer-tagged CAL PDZ, HTS. purified CAL PDZ, TMR-peptide fluorescence polarization, 1 h. AID 504414, 2011. 330,000 compounds, 0.02% hits. inhibition, % at 20 µM;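 active = highest replicate inhibition of at least 40%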;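 note: plate controls were DMSO neutral control wells for no effect and unlabeled competitor peptide control wells for full effect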
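Material: tagged CAL PDZ domain; buffer or medium: 25 mM sodium phosphate pH 7.4, 150 mM NaCl, TCEP, IgG, Thesit; compound dosing: single point, 20 µM; schedule: 1 h incubation at room temperature before polarization reading; measured by: FP readout, S and P plane fluorescence; read-out basis: percent inhibition from loss of millipolarization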
Rtt109 HAT inh: inhibitors of C. albicans Rtt109/Vps75 HAT, primary screen, biochemical, ThioGlo CoA-SH fluorescence, plate reader; Histone acetyltransferase RTT109 (Candida albicans (strain SC5314 / ATCC MYA-2876)), …; purified Rtt109/Vps75, 4 h; inhibition, % at 34.9 µM; 330,000 compounds, 0.16% hits;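 active = inhibition of at least 50% in every replicate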
Target sequence (Q5AAJ8 whole entry, looked up): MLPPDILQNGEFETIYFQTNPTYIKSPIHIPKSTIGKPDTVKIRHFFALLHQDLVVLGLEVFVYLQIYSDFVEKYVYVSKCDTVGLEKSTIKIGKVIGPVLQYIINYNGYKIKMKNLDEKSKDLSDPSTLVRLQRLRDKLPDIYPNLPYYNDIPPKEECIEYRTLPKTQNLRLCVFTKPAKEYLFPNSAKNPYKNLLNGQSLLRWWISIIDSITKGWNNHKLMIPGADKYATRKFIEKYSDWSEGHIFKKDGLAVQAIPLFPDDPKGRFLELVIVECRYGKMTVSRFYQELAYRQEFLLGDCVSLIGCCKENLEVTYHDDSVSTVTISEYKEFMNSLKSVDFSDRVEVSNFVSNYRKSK
Dyrk1A ADPGlo: rat Dyrk1A kinase inhibitors, primary screen, biochemical, single point, plate reader; ADP-Glo luminescence, NFATc1 peptide; AID 504441, 2011; inhibition, % at 12.5 µM; 310,000 compounds, 0.43% hits; in the data active = inhibition above about 50%;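 note: plate controls were vehicle with enzyme for no effect and no enzyme for full effect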
CAL PDZ FP-2: untagged CAL PDZ binding inhibitors, primary screen, biochemical, fluorescence polarization, HTS; 300,000 compounds, 0.92% hits; AID 602252, 2012; purified CAL PDZ, TMR-peptide fluorescence polarization, 1 h; inhibition, % at 24.9 µM;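 active = mean inhibition of at least 30% with at least half of replicates also reaching 30%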;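 note: 0% = DMSO neutral control and 100% = excess unlabeled competitor peptide PRC23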
ALR inh: inhibitors of human ALR sulfhydryl oxidase, primary screen, biochemical, H2O2 detection, HRP-luminol luminescence, single point; FAD-linked sulfhydryl oxidase ALR (Homo sapiens), P55789; purified ALR, DTT oxidation; inhibition, % (no concentration beside the values); 290,000 compounds, 3.8% hits; AID 485317, 2010;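 active = mean replicate inhibition above about 79%, with every replicate also reaching it, limit read from the data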
Target sequence (P55789 whole entry, looked up): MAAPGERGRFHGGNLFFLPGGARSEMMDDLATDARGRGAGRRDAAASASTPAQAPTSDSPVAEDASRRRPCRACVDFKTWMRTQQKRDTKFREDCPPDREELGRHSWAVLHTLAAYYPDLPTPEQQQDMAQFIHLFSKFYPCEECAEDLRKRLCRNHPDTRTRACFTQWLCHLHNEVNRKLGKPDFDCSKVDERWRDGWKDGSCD
Dyrk1A artifact: ADP-Glo luciferase interference without Dyrk1A, dose response, artefact control for Dyrk1A inhibitor project, biochemical, luminescence, cherry-pick, set 02; shares compounds with Dyrk1A ADPGlo; ADP-Glo luciferase artifact assay, no Dyrk1A; AC50, µM (series often up to 12 µM), without a hit: at the highest dose activity change, negative = inhibition; 1,300 tested, under 10 active; AID 588348, 2011;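 active = fitted half-maximal dose AC50 no more than ten times the top valid tested dose, with luminescence dropping as dose rises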
* marks the source's active call; other numbers are inactive results; u = inconclusive; x = no result given. This is a sample that favours compounds with a hit; in the whole collection about 4.3% have one here.

SMILES	CAL PDZ FP-1	Rtt109 HAT inh	Dyrk1A ADPGlo	CAL PDZ FP-2	ALR inh	Dyrk1A artifact
CN1CCN(C2=C(Cl)C(=O)c3ccccc3C2=O)CC1	2.3	-0.7	56.5*	3.8	x	7.5%
CC(=O)Nc1ccc(/C=C/c2nc3ccccc3o2)cc1	x	0.2	58.8*	-5.4	x	9.1%
C=CCNC(=O)COc1c(C)ccc(C)c1C	-1.6	1.7	x	-2.9	-1.2	x
CCCC(=O)Nc1cccc(C(=O)Nc2ccccc2OCC)c1	x	x	x	x	-1.8	x
O=C1c2ccccc2S(=O)(=O)N1Cc1nnc(-c2ccccc2Br)o1	-0.3	15.9	59.1*	0.8	x	8.9%
O=C1[C@@H]2Cc3c([nH]c4ccccc34)C(c3ccccc3)N2C(=O)CN1CCO (stereo partly drawn)	0.7	-8.5	-4.6	-6.6	54.1	x
O=c1cc(O)c2ccc(O)cc2o1	0.6	-0.7	20.1	-2.0	15.8	x
CC1CCN(c2ncnc3nc[nH]c23)CC1	0.3	13.4	80.9*	x	x	7.9%
CC1Cc2ccccc2N1c1ncnc2nc[nH]c12 (stereo not drawn)	0.0	6.9	71.5*	x	-3.1	7.7%
CNC(=O)c1cc2c(s1)-c1ccccc1CC2	-2.5	4.7	52.8*	x	-56.2	10.2%
CCOc1ccc(CCNC(=O)c2cccc(S(=O)(=O)N3CCN(C(C)=O)CC3)c2)cc1OCC	-1.3	3.4	-0.3	-3.8	-7.1	x
COc1ccc(C(=O)N(Cc2nc(-c3ccc(C)cc3)no2)C(C)C)cc1OC	-1.4	3.2	61.1*	x	0.7	7.6%
Cc1c(C(=O)NCc2ccc3c(c2)cc(C)n3C)cccc1[N+](=O)[O-]	-1.5	-0.9	3.3	x	-5.4	x
CCC(C(=O)Nc1ccc(C)cc1)c1ccccc1 (stereo not drawn)	-0.9	-10.7	-7.1	2.1	-7.5	x
O=C1C(Cl)=C(N2CCC(C(=O)O)CC2)C(=O)c2ccccc21	-1.1	-8.6	61.0*	4.9	49.6	11.0%
Cc1c(Br)c(=O)oc2c(Br)c(O)ccc12	-0.8	2.7	77.3*	-3.3	7.9	8.8%
CC(C)Oc1ccc(C(CC(=O)NCc2ccco2)c2ccccc2)cc1 (stereo not drawn)	-2.7	9.9	55.1*	x	-8.1	6.9%
Cc1ccc(/C=N/NC(=O)CSc2nnc(-c3ccc(Cl)cc3)n2-c2ccc(Cl)cc2)o1	-1.4	9.7	-3.8	-0.4	-41.8	x
CC(/C=C/c1ccc(O)cc1)=N/O	-0.2	-15.8	88.8*	-6.2	x	9.4%
O=C(CCNS(=O)(=O)c1ccc(F)c(F)c1)NCCN1CCOCC1	0.5	-2.8	x	12.1	-2.9	x
COc1cccc(Nc2ncnc3ccccc23)c1	-1.4	6.3	73.3*	-2.1	-6.2	9.3%
CN(CC1COc2ccccc2O1)C(=O)c1cccc(S(=O)(=O)N2CCCC2)c1 (stereo not drawn)	-1.2	30.5	x	1.3	-8.9	x
COc1ccc(/C=C/C(=O)O)cc1	0.1	-0.9	62.2*	4.5	x	6.1%
CCOC(=O)NNc1ccccc1	-1.8	-1.1	-6.0	-2.8	-9.5	x
COc1ccc2nc3cc(Cl)ccc3c(Nc3ccc(O)c(CN4CCN(C)CC4)c3)c2c1	5.7	-2.9	61.7*	-3.1	x	9.2%
SMILES	CAL PDZ FP-1	Rtt109 HAT inh	Dyrk1A ADPGlo	CAL PDZ FP-2	ALR inh	Dyrk1A artifact
Cc1ccc(C(C2C(=O)CC(C)(C)CC2=O)C2C(=O)CC(C)(C)CC2=O)s1	-1.9	-13.5	1.2	-0.6	u	x
CC(=O)NNC(=S)NC(=O)c1cccc([N+](=O)[O-])c1	-0.2	4.5	-4.0	-3.9	72.8	x
O=C(O)c1[nH]c2ccc(Cl)cc2c1CCN1C(=O)c2ccccc2C1=O	-1.2	2.3	66.3*	18.8	0.2	12.4%
COc1ccc2cc(C(=O)NCCCN3CCCC3=O)[nH]c2c1	-1.7	-1.3	12.1	1.1	-9.4	x
CN(CC(=O)Nc1cccc(F)c1)C(=O)c1ccc(N2CCCCC2)c([N+](=O)[O-])c1	0.7	-8.3	11.7	x	1.6	x
O=C(Cc1cccc2ccccc12)Nc1ccc(N2CCOCC2)cc1	0.2	15.4	-2.2	x	-13.5	x
CCOC(=O)C1(C)C=C(Nc2ccc(OC)cc2)C(=O)N1c1ccc(OC)cc1 (stereo not drawn)	-0.3	-3.5	-3.6	-4.4	-5.5	x
N#CC1=C(N)NC(SCC(=O)O)=C(C#N)C12CCCC2	-0.2	1.0	-3.0	-1.7	6.9	x
O=C(NCc1ccccc1Cl)C1CCC(=O)N(CCCN2CCCC2=O)C1 (stereo not drawn)	0.4	-3.7	-1.0	-0.2	-6.1	x
COC(=O)C1=C(C(=O)OC)C(c2cc(Br)ccc2O)c2sc(=O)[nH]c2S1 (stereo not drawn)	-0.6	0.9	63.3*	-1.4	29.9	9.4%
CCCCCC1CC(CC(C)C(=O)Nc2nncs2)C(=O)O1 (stereo not drawn)	-1.1	x	56.6*	-2.7	1.4	8.8%
CCOc1ccc2nc(NC(=O)CSc3nc(-c4ccccc4)c(C#N)c(=O)[nH]3)sc2c1	x	10.5	22.4	-2.9	x	x
CC(C)CCN1C(=O)c2ccc(C(=O)Nc3ccc(O)cc3C(=O)O)cc2C1=O	-1.1	3.5	9.6	-5.9	47.3	x
C=CCSc1nc(NC)c2sccc2n1	0.3	6.3	58.4*	-3.4	x	3.3%
CC(C)(C)OC(=O)[C@H](Cc1ccccc1)NC(=O)c1nc[nH]c1C(=O)N1CCNCC1	0.1	-10.6	-0.9	1.2	5.7	x
Cc1cc(C)cc(NC(=O)N2CCN(C/C=C/c3ccccc3)CC2)c1	-1.7	-11.7	1.8	-2.9	-15.7	x
CCOC(=O)c1c(N)sc(C(=O)N2CCOCC2)c1C	x	7.8	1.9	5.5	-2.5	x
O=C(O)c1[nH]c2ccc(Br)cc2c1CCN1C(=O)c2cccc([N+](=O)[O-])c2C1=O	-0.9	30.0	51.4*	x	-5.4	11.9%
COc1cccc(/C=N/n2c(C3CCCCC3)n[nH]c2=S)c1O	-1.0	-5.4	52.6*	-1.4	91.9*	10.9%
Oc1ccc(/C=N/n2c(C3CCCCC3)n[nH]c2=S)c(O)c1	-0.1	17.0	82.7*	-1.7	x	8.9%
CC(=O)N1CCN(S(=O)(=O)c2cccc(C(=O)N(Cc3ccccc3)c3ccc(C)cc3)c2)CC1	-3.3	34.5	12.6	-6.8	-5.4	x
O=C(O)/C=C/c1ccc(O)cc1	1.3	-3.6	57.0*	0.8	51.8	9.5%
CC(C)C[C@H]1COCCS(=O)(=O)N1Cc1cccc(Cl)c1	0.3	8.6	50.6*	0.0	-1.0	8.4%
Cc1c(Br)c([N+](=O)[O-])nn1CC(=O)Nc1cccc2nonc12	2.6	1.2	x	0.1	-13.0	x
